Assay outcomes as filed in PubChem BioAssay.
In the library only some 1.7% were active in any assay of this set; here they are far more common.
PP5 inh – blocks human protein phosphatase 5 activity. P53041. purified PP5c, OMFP substrate fluorescence. inhibition, % at 6.7 µM. 320,000 compounds, 0.18% hits. AID 1987;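 active means inhibition above the campaign's mean inhibition across all tested compounds plus 3 SD, cut at about 9.5% in these data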
Target sequence (P53041 whole entry, looked up): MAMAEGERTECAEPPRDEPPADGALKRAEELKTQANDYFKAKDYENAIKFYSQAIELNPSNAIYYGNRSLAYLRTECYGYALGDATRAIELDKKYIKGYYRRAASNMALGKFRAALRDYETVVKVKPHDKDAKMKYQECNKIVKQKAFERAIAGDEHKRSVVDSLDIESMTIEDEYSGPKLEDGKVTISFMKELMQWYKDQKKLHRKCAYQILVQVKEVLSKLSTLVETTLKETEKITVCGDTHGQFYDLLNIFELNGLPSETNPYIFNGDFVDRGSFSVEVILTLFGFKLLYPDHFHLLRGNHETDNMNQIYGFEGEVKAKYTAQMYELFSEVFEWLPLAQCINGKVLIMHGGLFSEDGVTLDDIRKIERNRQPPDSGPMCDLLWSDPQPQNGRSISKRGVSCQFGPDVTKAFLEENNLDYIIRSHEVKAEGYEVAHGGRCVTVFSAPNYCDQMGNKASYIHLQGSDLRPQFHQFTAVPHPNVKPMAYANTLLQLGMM
ZTA DNA inh – counter-screen for EBNA-1 inhibitors: inhibitors of Epstein-Barr virus ZTA | P03206 | ZTA-DNA binding, fluorescence polarization | inhibition, % at 11 µM | 320,000 compounds, 0.15% hits; in the data active means inhibition above about 33%
EBNA-1 inhibitor – blocks EBNA-1 binding to DNA. EBNA-1 DNA binding, fluorescence polarization. AID 1950. 300,000 compounds, 0.34% hits. inhibition, % at 14.8 µM; in the data active means inhibition above about 28%
core dimer inh – blocks dimerization of HCV core protein; TR-FRET GST/Flag-core106 dimerization, 1536-well; inhibition, % at 5 µM; 300,000 compounds, 0.33% hits;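 active means inhibition above the mean of all tested compounds plus 3 SD, set per screening campaign, cut at about 45% in these data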
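assay system = GST-tagged and Flag-tagged HCV core protein residues 1-106 | controls = unlabelled core106 and no-GST-core106 wells | incubation = compound-protein-antibody incubation 4 h at 22.5 °C | probe or stimulus = Eu donor and XL665 acceptor anti-tag antibodies | read-out = % inhibition based on acceptor/donor emission ratio | signal = TR-FRET 671 and 617 nm emission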
PP1 counter – counter-screen for PP5 inhibitors: inhibitors of human PP1-alpha; purified PP1alpha, OMFP fluorescence; inhibition, % at 6.7 µM; 320,000 compounds, 0.9% hits; AID 2235;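 active means inhibition above the mean inhibition of all tested compounds plus 3 SD, computed separately for each screening campaign, cut at about 15% in these data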
PP1 confirm – confirmation of human PP1 phosphatase inhibitors | purified PP1alpha, OMFP substrate fluorescence | inhibition, % at 6.7 µM | 1,900 compounds, 52% hits | shares compounds with PP1 counter | AID 2358;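 active means mean PP1 inhibition above a set limit taken from the earlier primary screen, cut at about 15% in these data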
PP5 inh counter – inhibits human PP5 phosphatase in PP1 counter-screen; shares compounds with PP1 counter; inhibition, % at 6.7 µM; purified PP5c, OMFP fluorescence; 1,900 compounds, 4% hits; AID 2360;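 active means mean PP5 inhibition over triplicate wells above about 9.5% taken from the earlier PP1 screen, limit read from the data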
Hits are given with their value; - = inactive; . = not tested or not shown.

SMILES	PP5 inh	ZTA DNA inh	EBNA-1 inhibitor	core dimer inh	PP1 counter	PP1 confirm	PP5 inh counter
COc1cc(NC(=O)COc2ccccc2[N+](=O)[O-])ccc1NC(=O)c1ccco1	-	-	-	-	20	19	-
CC(=O)c1ccc(NC(=S)NC(=O)/C=C/c2ccco2)cc1	-	-	-	-	23	29	-
O=C(O)c1cc(-c2ccco2)nn1-c1cccc(Cl)c1	-	-	-	-	-	.	.
COC(=O)c1ccc2c(=O)n(CCN3CCOCC3)c(SCC(=O)Nc3ccc(C)cc3)nc2c1	-	-	-	-	-	.	.
Cc1cc(C(=O)COC(=O)c2ccc[nH]c2=O)c(C)n1-c1ccc(Br)cc1	-	-	-	-	18	-	-
Cc1ncc(CO)c2c1Oc1nc(-c3ccccc3)nc(SCC(=O)Nc3cccc(O)c3)c1C2	-	-	-	-	-	.	.
COc1ccccc1CNC(=O)C(NS(=O)(=O)c1ccc2c(c1)oc(=O)n2C)C(C)C (stereo not given)	-	-	-	-	27	-	-
CCC1(c2ccc(F)cc2)NC(=O)N(CC(=O)Nc2cc(C)on2)C1=O (stereo not given)	-	-	.	.	-	.	.
CCN(CC(=O)Nc1ccc(NC(C)=O)cc1)CC(=O)Nc1ccc(Cl)c(Cl)c1	-	-	-	-	-	.	.
CC(C)CC(=O)NC(c1cccs1)c1ccc2cccnc2c1O (stereo not given)	-	-	-	-	-	.	.
COc1cc(OC)cc(C(=O)NNC(=O)CCc2nc3ccccc3c(=O)[nH]2)c1	-	-	.	.	-	.	.
COc1ccccc1C(=O)Nc1ccc2oc(-c3ccc(F)cc3)nc2c1	-	-	-	-	19	-	-
O=C(N/N=C/c1ccsc1)c1c[nH]c2ccccc12	-	-	-	-	38	-	-
Cn1cnnc1Sc1ccc(/C=C(\CCC(=O)O)c2nc3ccccc3s2)cc1[N+](=O)[O-]	-	-	-	-	-	.	.
O=C1CCCc2oc3c(cc(NS(=O)(=O)c4ccc5c6c(cccc46)C(=O)N5)c4ccccc43)c21	-	-	-	-	20	-	-
Cn1cc(CNC(=O)/C=C/c2ccc(Cl)cc2)cn1	-	-	-	-	-	.	.
CNc1ccc(/C=C(\CCC(=O)O)c2nc3ccccc3s2)cc1[N+](=O)[O-]	-	-	-	-	32	24	-
COC(=O)c1cc2nc(-c3ccccc3)cc(C)n2n1	-	-	-	-	-	.	.
CCC(C)n1c(NC(=O)c2ccccc2)c(C#N)c2nc3ccccc3nc21 (stereo not given)	-	-	-	-	-	.	.
COC(=O)c1cc2sccc2n1CC(=O)N(C)c1ccccc1	-	-	-	-	43.5	-	-
CC(=O)Nc1cc(NC(C)=O)cc(C(=O)OCC(=O)c2ccc3c(c2)NC(=O)CO3)c1	-	-	-	-	-	.	.
O=C1Nc2ccccc2N2CCCC12 (stereo not given)	-	-	-	-	22	-	49
Cc1c([N+](=O)[O-])cc(S(=O)(=O)Nc2ccc(-c3ccc(N4CCCC4)nn3)cc2)cc1[N+](=O)[O-]	-	-	-	-	19	21	-
COc1ccc(-c2csc(NC(=O)CCN3C(=O)C4CC=CCC4C3=O)n2)cc1OC (stereo not given)	-	-	-	-	25.6	-	-
CCOC(=O)c1cnc(-n2nc(C)cc2C)nc1NCCc1ccccc1	-	-	-	-	57.0	50.7	-
SMILES	PP5 inh	ZTA DNA inh	EBNA-1 inhibitor	core dimer inh	PP1 counter	PP1 confirm	PP5 inh counter
CCCCn1c(N)c(N(CCC(C)C)C(=O)CCCc2nc3ccccc3s2)c(=O)[nH]c1=O	-	-	-	-	-	.	.
Nc1c(C(=O)Nc2nc3ccccc3s2)sc2nc(-c3cccs3)ccc12	-	-	-	-	31	32	-
COc1ccc(C(=O)Nc2cccc(/C=C(\CCC(=O)O)c3nc4ccccc4s3)c2)cc1	-	-	-	64	23	-	-
COC(=O)CNC(=O)c1sc2ncn(CC(=O)Nc3ccc(C)c(Cl)c3)c(=O)c2c1C	-	-	-	-	-	.	.
CC(C)NC(=S)Nc1c(N)[nH]c(=O)[nH]c1=O	-	-	-	-	-	.	.
CCc1ccc(Nc2n[n+](-c3ccccc3)c(-c3ccc(N(CC)CC)cc3)s2)cc1	-	-	-	-	24	-	-
O=C(NCCc1ccccc1)/C(=C\c1ccc([N+](=O)[O-])cc1)NC(=O)c1ccco1	-	-	-	-	-	.	.
Cc1cccc(C)c1NC(=O)CNC(=O)c1ccc(NS(=O)(=O)c2ccc3[nH]c(=O)[nH]c3c2)cc1	-	-	-	-	93	-	-
CCOc1ccc(S(=O)(=O)n2cc(-c3ccc(F)cc3)c(N)n2)cc1	-	-	-	-	-	.	.
CCOC(=O)c1cnc(-n2nc(C)cc2C)nc1NC1CCCC1	-	-	-	-	22.4	26.5	-
CN(C)S(=O)(=O)c1ccc(C(=O)NCc2nnc(SCC(=O)NCc3ccco3)o2)cc1	-	-	-	-	-	.	.
CCN(CC(=O)NCc1ccc(Cl)cc1)C(=O)c1ccc(S(=O)(=O)N(C)C)cc1	-	-	-	-	-	.	.
Clc1ccc2c(c1)Nc1ccccc1CC2	-	-	-	-	-	.	.
Cc1noc(/C=C/c2ccco2)c1S(=O)(=O)N1CCC(C(=O)N2CCc3ccccc3C2)CC1	-	-	-	48	19	26	-
CN(C(=O)CN1C(=O)NC(c2ccccc2)(c2ccccc2)C1=O)C1CCS(=O)(=O)C1 (stereo not given)	-	-	.	.	-	.	.
COc1ccc(-c2csc(NC(=O)CN3C(=O)C4CC=CCC4C3=O)n2)cc1 (stereo not given)	-	-	.	.	-	.	.
COc1ccc(C(=O)Nc2ccc3oc(-c4cccc(F)c4)nc3c2)cc1OC	-	-	-	-	-	.	.
O=C(O)c1cc(-c2cc3ccccc3o2)nn1-c1ccccc1	-	-	-	-	45.4	45.4	-
COC(=O)c1c(NC(=O)C(=O)N2CCOCC2)sc2c1CCCC2	-	-	-	-	-	.	.
Brc1ccc(CNc2cc3c(cc2Br)OCCO3)cc1	-	-	-	-	-	.	.
CSc1nsc2nc(=O)c(/C=C3\C(C)=Nc4ccc(C)cc43)c(N)n12	-	-	-	-	-	.	.
O=C(/C=C/c1ccco1)NC(=S)Nc1cccc(-c2nc3ccccc3s2)c1	-	-	-	52	24	-	-
